{
  "source": "paper PMC2736802",
  "about": "(Drug metabolism and disposition: the biological fate of …, 2008)",
  "key": {"P450 3A5 [1]": {"biological_target": "T1, P450 3A5 (Homo sapiens, UniProt P20815)", "T1 sequence (P20815 whole entry)": "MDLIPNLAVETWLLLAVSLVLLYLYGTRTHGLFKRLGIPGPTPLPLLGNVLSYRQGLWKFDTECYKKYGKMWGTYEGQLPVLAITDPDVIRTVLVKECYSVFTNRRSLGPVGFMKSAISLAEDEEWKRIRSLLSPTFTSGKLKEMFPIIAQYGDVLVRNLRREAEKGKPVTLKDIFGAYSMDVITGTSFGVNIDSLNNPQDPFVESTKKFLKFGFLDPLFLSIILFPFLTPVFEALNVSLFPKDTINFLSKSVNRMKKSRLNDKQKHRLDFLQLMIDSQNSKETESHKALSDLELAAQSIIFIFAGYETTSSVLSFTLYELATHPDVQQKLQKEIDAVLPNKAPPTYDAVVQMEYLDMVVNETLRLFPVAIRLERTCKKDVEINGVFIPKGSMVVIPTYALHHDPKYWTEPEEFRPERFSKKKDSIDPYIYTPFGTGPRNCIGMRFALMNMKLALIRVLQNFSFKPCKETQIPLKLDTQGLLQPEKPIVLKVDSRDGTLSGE", "experiment": "Formation of 7-hydroxycoumarin by P450 3A5", "type": "in vitro ADME", "conditions": "30 min reaction", "summary_of_the_method": "(§1)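 P450 3A4 or 3A5 (expressed in E. coli, purified) was reconstituted with test compound. Reactions were started with 1 mM NADPH, run 30 min and stopped with 15% trichloroacetic acid. 7-Hydroxycoumarin was measured by C18 HPLC (isocratic 30% methanol, 0.2% acetic acid) with fluorescence detection (ex 350/em 453 nm). Quantified from peak areas against a 7-hydroxycoumarin standard curve.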"}, "human liver microsomes": {"system": "human liver microsomes", "experiment": "Inactivation of human liver microsomes", "type": "biochemical", "conditions": "BFC assay; data not shown"}, "P450 3A4 [2]": {"system": "P450 3A4", "experiment": "Formation of 7-hydroxycoumarin by P450 3A4", "type": "in vitro ADME, human", "conditions": "30 min reaction", "summary_of_the_method": "as §1"}, "P450 3A4 [3]": {"system": "P450 3A4", "experiment": "Trapping of reactive intermediates formed by P450 3A4 with GSH", "type": "in vitro ADME, human", "conditions": "incubation with P450 3A4 in the presence of GSH and NADPH", "summary_of_the_method": "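Reconstituted P450 3A4 (0.5 nmol, with reductase and lipid) was inactivated by the test compound plus NADPH in the presence of 10 mM GSH. Reactions were stopped with 10% trifluoroacetic acid (60 μl/ml sample). Separation used a C18 column in a 5% acetonitrile/0.1% acetic acid gradient. Detection was ESI MS: full scan m/z 150–1000 plus two dependent MS/MS scans at 35% collision energy, with fluorescence detection also used.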"}, "P450 3A4 [4]": {"system": "P450 3A4", "type": "biochemical, human", "conditions": "substrate testosterone; reconstituted system"}, "P450 3A5 [5]": {"biological_target": "T1, P450 3A5", "type": "biochemical", "conditions": "in the presence of NADPH", "summary_of_the_method": "(§2)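 Purified P450 was reconstituted with reductase and held 20 min at room temperature, then diluted in 50 mM Hepes pH 7.5 with 2 mM GSH and 250 units catalase. Test compound was added (25–500 μM or 5–100 μM, in acetonitrile), then NADPH. Timed 9 pmol aliquots went into 50 μM BFC/1 mM NADPH in 200 mM phosphate pH 7.4 for 15 min at 37 °C. Fluorescence read at ex 409/em 530 nm; KI, kinact and t1/2 from double-reciprocal plots.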"}, "P450 3A4 [6]": {"system": "P450 3A4", "experiment": "LC-APCI-MS metabolite analysis with P450 3A4", "type": "in vitro ADME, human", "conditions": "incubation with P450 3A4 and NADPH", "summary_of_the_method": "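P450 3A4 reconstituted with reductase and lipid, then incubated with the test compound and NADPH at 37°C for 60 min. Control and inactivated samples (900 pmol each) were extracted with ethyl acetate and dried under nitrogen. Analysis was by LC-APCI-MS with UV at 319 nm, full scans m/z 100–2000, and data-dependent MS/MS on the four most intense ions.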"}, "P450 3A4 [7]": {"system": "P450 3A4", "type": "biochemical, human", "conditions": "for % Activity Remaining: 50 μM CPE or 12 μM TFCPE; for loss in O-debenzylation activity: after a 20-min incubation compared with 0 min", "summary_of_the_method": "as §2"}, "P450 3A4 [8]": {"system": "P450 3A4", "experiment": "Heme analysis of inactivated P450 3A4", "type": "biochemical, human", "conditions": "for % P450 Remaining by reduced-CO spectrum: 50 μM CPE or 12 μM TFCPE; for Residual Heme by HPLC: area under heme peak at 405 nm, control set to 100 %; for loss in heme: measured by HPLC, compared with the -NADPH control", "summary_of_the_method": "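P450 3A4 was reconstituted and inactivated as in the activity assay (50 μM or 12 μM test compound, 20 min, ±NADPH). For reduced-CO spectra, 100 pmol went into 50 mM phosphate pH 7.4 with 40% glycerol and 0.6% Tergitol, was CO-bubbled and dithionite-reduced, and scanned at 400–500 nm. For heme, 100 pmol was run on C4 HPLC (30–90% acetonitrile, 0.1% TFA, 30 min) and the 405 nm peak area was set against control = 100%. Mean and S.D. of four experiments.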"}, "[9]": {"system": "dextromethorphan induced micrsomes", "experiment": "Inactivation of dextromethorphan induced microsomes", "type": "biochemical", "conditions": "data not shown", "summary_of_the_method": "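Human liver microsomes and dextromethorphan-induced microsomes (0.3 nmol) were incubated with test compound in the presence of catalase and GSH. Reactions were started with NADPH and sampled at 0, 5 and 12 min. Residual activity was measured by the BFC O-debenzylation fluorescence assay.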"}, "P450 3A5 [10]": {"biological_target": "T1, P450 3A5", "experiment": "LC-APCI-MS metabolite analysis with P450 3A5", "type": "in vitro ADME", "conditions": "incubation with P450 3A5", "summary_of_the_method": "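Reconstituted P450 3A5 was incubated with test compound and NADPH. Samples (900 pmol) were extracted with ethyl acetate, dried and taken up in 50% acetonitrile. Separation used C18 reverse phase with a water/acetonitrile gradient in 0.1% acetic acid, monitored by UV at 319 nm. Detection was positive-mode APCI on a linear ion trap, with full scans at m/z 100–2000 and data-dependent MS/MS.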"}, "[11]": {"conditions": "substrate BFC, reconstituted system"}},
  "note": "Entries after “also recorded” stand apart in the source; their conditions may differ. Read-outs that look alike come from different tables or passages of the source.",
  "data": [
    {"molecule": "C#CCOc1ccc2ccc(=O)oc2c1", "note": "[CPE, 7-coumarin propargyl ether]", "values": [
      {"measurement": "Formation of 7-OH coumarin", "setting": "P450 3A5 [1]", "result": "85.5 ± 7", "unit": "pmol/pmol P450/min"},
      {"measurement": "inactivation of human liver microsomes", "setting": "human liver microsomes", "result": "did not show inactivation; also recorded: neither CPE nor TFCPE led to any inactivation"},
      {"measurement": "Formation of 7-OH coumarin", "setting": "P450 3A4 [2]", "result": "48.1 ± 5", "unit": "pmol/pmol P450/min"},
      {"measurement": "formation of glutathione adducts", "setting": "P450 3A4 [3]", "result": "formation of CPE- and TFCPE-glutathione adducts"},
      {"measurement": "Kinact (maximal rate of inactivation)", "setting": "P450 3A4 [4]", "result": 0.014, "unit": "min⁻¹"},
      {"measurement": "inactivation of the BFC O-debenzylation activity of P450 3A5", "setting": "P450 3A5 [5]", "result": "no inactivation; also recorded: neither CPE nor TFCPE showed any effect; also recorded: do not affect the activity"},
      {"measurement": "metabolite peak by LC-APCI-MS/UV 319 nm", "setting": "P450 3A4 [6]", "result": "No similar peak or any other metabolite peak was observed"},
      {"measurement": "% Activity Remaining", "setting": "P450 3A4 [7]; 0 min, +NADPH", "result": "85 ± 4", "unit": "%"},
      {"measurement": "% Activity Remaining", "setting": "P450 3A4 [7]; 0 min, -NADPH", "result": "86 ± 5", "unit": "%"},
      {"measurement": "% Activity Remaining", "setting": "P450 3A4 [7]; 20 min, +NADPH", "result": "50 ± 9", "unit": "%"},
      {"measurement": "% Activity Remaining", "setting": "P450 3A4 [7]; 20 min, -NADPH", "result": "79 ± 3", "unit": "%"},
      {"measurement": "loss in O-debenzylation activity", "setting": "P450 3A4 [7]", "result": "~35", "unit": "%"},
      {"measurement": "Kinact (maximal rate of inactivation)", "setting": "P450 3A4 [7]; [11]", "result": 0.05, "unit": "min⁻¹"},
      {"measurement": "% P450 Remaining by reduced-CO spectrum", "setting": "P450 3A4 [8]; 0 min, +NADPH", "result": "69 ± 5", "unit": "%"},
      {"measurement": "% P450 Remaining by reduced-CO spectrum", "setting": "P450 3A4 [8]; 0 min, -NADPH", "result": "69 ± 7", "unit": "%"},
      {"measurement": "% P450 Remaining by reduced-CO spectrum", "setting": "P450 3A4 [8]; 20 min, +NADPH", "result": "67 ± 4", "unit": "%"},
      {"measurement": "% P450 Remaining by reduced-CO spectrum", "setting": "P450 3A4 [8]; 20 min, -NADPH", "result": "67 ± 2", "unit": "%"},
      {"measurement": "Residual Heme by HPLC", "setting": "P450 3A4 [8]; +NADPH", "result": "70 ± 11", "unit": "%"},
      {"measurement": "Residual Heme by HPLC", "setting": "P450 3A4 [8]; -NADPH", "result": "100 ± 9", "unit": "%"},
      {"measurement": "loss in heme", "setting": "P450 3A4 [8]", "result": "approximately 30%"},
      {"measurement": "inactivation of dextromethorphan induced microsomes", "setting": "[9]", "result": "did not show inactivation"}
    ]},
    {"molecule": "C#CCOc1ccc2c(C(F)(F)F)cc(=O)oc2c1", "note": "[TFCPE, 7-(4-trifluoromethyl)coumarin propargyl ether]", "values": [
      {"measurement": "Formation of 7-OH coumarin", "setting": "P450 3A5 [1]", "result": "78.8 ± 11", "unit": "pmol/pmol P450/min"},
      {"measurement": "inactivation of human liver microsomes", "setting": "human liver microsomes", "result": "did not show inactivation; also recorded: neither CPE nor TFCPE led to any inactivation"},
      {"measurement": "metabolite by LC-APCI-MS", "setting": "P450 3A5 [10]", "result": "did not result in any metabolite"},
      {"measurement": "Formation of 7-OH coumarin", "setting": "P450 3A4 [2]", "result": "97.2 ± 1", "unit": "pmol/pmol P450/min"},
      {"measurement": "formation of glutathione adducts", "setting": "P450 3A4 [3]", "result": "formation of CPE- and TFCPE-glutathione adducts"},
      {"measurement": "Kinact (maximal rate of inactivation)", "setting": "P450 3A4 [4]", "result": 0.04, "unit": "min⁻¹"},
      {"measurement": "t1/2", "setting": "P450 3A4 [4]", "result": 17, "unit": "min"},
      {"measurement": "inactivation of the BFC O-debenzylation activity of P450 3A5", "setting": "P450 3A5 [5]", "result": "no inactivation; also recorded: neither CPE nor TFCPE showed any effect; also recorded: do not affect the activity"},
      {"measurement": "metabolite peak by LC-APCI-MS/UV 319 nm", "setting": "P450 3A4 [6]", "result": "single metabolite peak eluting at 20.34 min"},
      {"measurement": "% Activity Remaining", "setting": "P450 3A4 [7]; 0 min, +NADPH", "result": "82 ± 5", "unit": "%"},
      {"measurement": "% Activity Remaining", "setting": "P450 3A4 [7]; 0 min, -NADPH", "result": "88 ± 3", "unit": "%"},
      {"measurement": "% Activity Remaining", "setting": "P450 3A4 [7]; 20 min, +NADPH", "result": "25 ± 3", "unit": "%"},
      {"measurement": "% Activity Remaining", "setting": "P450 3A4 [7]; 20 min, -NADPH", "result": "79 ± 7", "unit": "%"},
      {"measurement": "loss in O-debenzylation activity", "setting": "P450 3A4 [7]", "result": "approximately 55%"},
      {"measurement": "Kinact (maximal rate of inactivation)", "setting": "P450 3A4 [7]; [11]", "result": 0.04, "unit": "min⁻¹"},
      {"measurement": "t1/2", "setting": "P450 3A4 [7]; [11]", "result": 16.5, "unit": "min"},
      {"measurement": "loss in activity", "setting": "P450 3A4 [7]; with the -NADPH +TFCPE control", "result": "approximately 55%"},
      {"measurement": "% P450 Remaining by reduced-CO spectrum", "setting": "P450 3A4 [8]; 0 min, +NADPH", "result": "75 ± 6", "unit": "%"},
      {"measurement": "% P450 Remaining by reduced-CO spectrum", "setting": "P450 3A4 [8]; 0 min, -NADPH", "result": "75 ± 4", "unit": "%"},
      {"measurement": "% P450 Remaining by reduced-CO spectrum", "setting": "P450 3A4 [8]; 20 min, +NADPH", "result": "43 ± 4", "unit": "%"},
      {"measurement": "% P450 Remaining by reduced-CO spectrum", "setting": "P450 3A4 [8]; 20 min, -NADPH", "result": "62 ± 2", "unit": "%"},
      {"measurement": "Residual Heme by HPLC", "setting": "P450 3A4 [8]; +NADPH", "result": "61 ± 2", "unit": "%"},
      {"measurement": "Residual Heme by HPLC", "setting": "P450 3A4 [8]; -NADPH", "result": "100 ± 4", "unit": "%"},
      {"measurement": "loss in heme", "setting": "P450 3A4 [8]", "result": 40, "unit": "%"},
      {"measurement": "inactivation of dextromethorphan induced microsomes", "setting": "[9]", "result": "did not show inactivation"}
    ]}
  ]
}
